In ChEMBL document CHEMBL1122156, “A comparison of the inhibitory action of 5-(substituted-benzyl)-2,4-diaminopyrimidines on dihydrofolate reductase from chicken liver with that from bovine liver” (J Med Chem, 1982):

How the values were obtained:
[1] = target: T1, Dihydrofolate reductase (Gallus gallus) (UniProt P00378)
T1 sequence (whole entry): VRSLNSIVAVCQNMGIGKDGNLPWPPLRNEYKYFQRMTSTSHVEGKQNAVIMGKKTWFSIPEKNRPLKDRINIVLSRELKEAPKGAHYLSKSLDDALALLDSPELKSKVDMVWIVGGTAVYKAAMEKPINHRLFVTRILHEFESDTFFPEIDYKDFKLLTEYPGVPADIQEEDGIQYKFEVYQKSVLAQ

[2] = target: T2, Dihydrofolate reductase (Bos taurus) (UniProt P00376); test: Inhibitory activity against bovine liver Dihydrofolate reductase at pH 7.2.
T2 sequence (whole entry): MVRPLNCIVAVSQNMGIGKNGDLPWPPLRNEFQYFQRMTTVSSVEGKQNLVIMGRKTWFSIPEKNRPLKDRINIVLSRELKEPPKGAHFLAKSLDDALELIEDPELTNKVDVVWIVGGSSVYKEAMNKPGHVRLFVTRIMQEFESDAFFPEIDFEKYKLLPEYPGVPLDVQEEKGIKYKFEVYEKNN
Outline: (§1)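 DHFR from chicken liver and from bovine liver, each assayed at pH 7.2 by the group's earlier-reported inhibition procedure. Potency is expressed as an apparent inhibition constant, reported as log(1/Ki app).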

[3] = target: T2, Dihydrofolate reductase (Bos taurus)
[4] = target: T1, Dihydrofolate reductase (Gallus gallus); test: Inhibitory activity against chicken Dihydrofolate reductase at pH 7.2.
Outline: as §1

## Nc1ncc(Cc2cccc(Cl)c2)c(N)n1
[1]
  Log 1/Ki app: 5.01

## CCCCOCc1cccc(Cc2cnc(N)nc2N)c1
[1]
  Log 1/Ki app: 5.17

## COCCOc1c(OC)cc(Cc2cnc(N)nc2N)cc1OC
[1]
  Log 1/Ki app: 3.64

## Cc1cccc(Cc2cnc(N)nc2N)c1
[1]
  Log 1/Ki app: 4.72

## Nc1ncc(Cc2ccc([N+](=O)[O-])cc2)c(N)n1
[1]
  Log 1/Ki app: 4.37

## CCCCCCCOc1ccc(Cc2cnc(N)nc2N)cc1
[2]
  Log 1/Ki app: 5.45

## Nc1ncc(Cc2ccc(F)cc2)c(N)n1
[1]
  Log 1/Ki app: 4.79

## Nc1ncc(Cc2ccccc2)c(N)n1
[1]
  Log 1/Ki app: 4.71

## CC(=O)Nc1ccc(Cc2cnc(N)nc2N)cc1
[1]
  Log 1/Ki app: 4.26

## Nc1ncc(Cc2cccc(I)c2)c(N)n1
[1]
  Log 1/Ki app: 4.79
[3]
  Log 1/Ki app: 6.15

## Nc1ncc(Cc2cccc(F)c2)c(N)n1
[1]
  Log 1/Ki app: 4.7

## COc1ccc(Cc2cnc(N)nc2N)cc1C(F)(F)F
[1]
  Log 1/Ki app: 4.99

## Nc1ncc(Cc2ccc(OC(F)(F)F)cc2)c(N)n1
[1]
  Log 1/Ki app: 4.26
[3]
  Log 1/Ki app: 5.42

## Nc1ncc(Cc2cc(O)cc(O)c2)c(N)n1
[2]
  Log 1/Ki app: 3.39

## COc1ccc(Cc2cnc(N)nc2N)cc1OC
[1]
  Log 1/Ki app: 4.46
[3]
  Log 1/Ki app: 5.66

## CN(C)c1ccc(Cc2cnc(N)nc2N)cc1
[1]
  Log 1/Ki app: 4.01

## COCCOc1cccc(Cc2cnc(N)nc2N)c1
[4]
  Log 1/Ki app: 4.83
[2]
  Log 1/Ki app: 5.58
